Source: ChEMBL document CHEMBL1134651, “Acyl substitution at the ortho position of anilides enhances oral bioavailability of thiophene sulfonamides: TBC3214, an ETA selective endothelin antagonist” (J Med Chem, 2001)

Key:
[1] = Oral absorption expressed as Area under curve was determined; type: ADME; design: concentration or dose not given beside the values
Summary of the method: (§1)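 Rats given compound orally at 50 mg/kg. Serial 200 μL blood samples drawn from the tail vein into heparin-coated microhematocrit tubes at selected times. Red cells removed at once by centrifugation; plasma stored at -80 °C, proteins precipitated with acetonitrile, drug measured by HPLC. Absorption reported as peak plasma concentration (Cmax) and AUC extrapolated to infinity.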

Endothelin-1 receptor = biological target: T1, Endothelin-1 receptor (Homo sapiens, UniProt P25101); experiment: Inhibitory concentration was determined against selective Endothelin A receptor
T1 sequence (P25101 whole entry): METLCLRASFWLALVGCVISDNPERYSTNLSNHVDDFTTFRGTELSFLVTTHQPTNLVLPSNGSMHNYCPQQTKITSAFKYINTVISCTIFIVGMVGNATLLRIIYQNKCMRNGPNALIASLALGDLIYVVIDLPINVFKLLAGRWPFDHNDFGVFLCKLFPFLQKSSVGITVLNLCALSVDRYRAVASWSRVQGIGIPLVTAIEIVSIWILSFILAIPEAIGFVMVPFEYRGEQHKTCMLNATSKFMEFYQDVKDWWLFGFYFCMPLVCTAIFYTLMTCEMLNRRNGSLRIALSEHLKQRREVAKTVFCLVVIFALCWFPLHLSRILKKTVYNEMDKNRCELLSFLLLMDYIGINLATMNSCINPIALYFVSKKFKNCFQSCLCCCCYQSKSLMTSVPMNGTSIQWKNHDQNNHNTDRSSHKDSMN

[2] = biological target: Endothelin receptor, ET-A/ET-B (Homo sapiens) (UniProt P24530+P25101); experiment: Relative affinity for human ETA over ETB receptors.; type: protein assay
Endothelin receptor, ET-A/ET-B (Homo sapiens), sequence (P24530 whole entry, looked up, one chain of several): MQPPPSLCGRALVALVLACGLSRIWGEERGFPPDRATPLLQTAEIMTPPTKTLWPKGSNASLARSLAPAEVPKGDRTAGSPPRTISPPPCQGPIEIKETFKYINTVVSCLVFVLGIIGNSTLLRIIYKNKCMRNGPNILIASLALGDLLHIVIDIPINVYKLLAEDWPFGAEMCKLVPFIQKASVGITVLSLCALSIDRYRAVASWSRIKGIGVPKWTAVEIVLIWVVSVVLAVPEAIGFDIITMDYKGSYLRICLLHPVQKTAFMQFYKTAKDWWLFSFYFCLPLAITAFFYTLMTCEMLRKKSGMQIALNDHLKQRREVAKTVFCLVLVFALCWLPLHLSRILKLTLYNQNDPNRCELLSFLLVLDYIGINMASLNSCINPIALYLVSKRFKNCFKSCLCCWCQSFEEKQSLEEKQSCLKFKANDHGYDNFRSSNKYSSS

[3] = Oral absorption expressed as peak plasma conc (Cmax) after oral dosing of 50 mg/kg in rat; type: ADME, organism-based; design: dose 50 mg/kg, route oral; summary of the method: as §1
[4] = Half life period in plasma was determined; type: ADME, cell-free
[5] = Oral bioavailability was evaluated in dog.; type: ADME, organism-based, Canis lupus familiaris; settings: in vivo
[6] = Oral bioavailability was evaluated in cat.; type: ADME, organism-based, Felis catus; settings: in vivo
[7] = Oral bioavailability in rat; type: ADME, organism-based; settings: in vivo

SMILES | AUC [1] | IC50 (Endothelin-1 receptor) | Selectivity [2] | Cmax [3] | half-life [4] | bioavailability [5] | bioavailability [6] | bioavailability [7]
Cc1cc(C)c(NC(=O)c2sccc2S(=O)(=O)Nc2noc(C)c2Cl)c(C)c1CC#N | 171 µg·h/mL | 100 pM | 8500 | 53900 ng/mL |  |  |  | 
Cc1cc(C)c(CC(=O)c2sccc2S(=O)(=O)Nc2onc(C)c2Cl)c(C)c1O | 15.8 µg·h/mL | 140 pM | 10800 | 2600 ng/mL |  |  |  | 
Cc1ccc(NC(=O)c2sccc2S(=O)(=O)Nc2onc(C)c2Cl)cc1 |  |  | 940 |  |  |  |  | 
Cc1noc(NS(=O)(=O)c2ccsc2C(=O)Nc2ccc3c(c2)OCO3)c1Br |  |  | 500 |  |  |  |  | 
Cc1cc(C)c(NC(=O)c2sccc2S(=O)(=O)Nc2onc(C)c2Cl)c(C)c1O | 118 µg·h/mL | 190 pM | 10900 | 48200 ng/mL |  |  |  | 
CC(=O)c1cc(C)cc(C)c1NC(=O)c1sccc1S(=O)(=O)Nc1onc(C)c1Cl | 272 µg·h/mL | 40 pM | 442000 | 57600 ng/mL | 4 h | 70% | 42% | 25%
CC(=O)c1cc2c(cc1NC(=O)c1sccc1S(=O)(=O)Nc1onc(C)c1Cl)OCO2 |  |  | 3000 |  |  |  |  | 27%
Cc1cc2c(cc1CC(=O)c1sccc1S(=O)(=O)Nc1onc(C)c1C)OCO2 |  |  | 10000 |  |  |  |  | ~100%
Cc1cc(C)c(NC(=O)c2sccc2S(=O)(=O)Nc2onc(C)c2C)c(C)c1CC#N | 45.8 µg·h/mL | 170 pM | 14600 | 13000 ng/mL |  |  |  | 
CCc1cc(C)cc(C)c1NC(=O)c1sccc1S(=O)(=O)Nc1onc(C)c1Cl | 47 µg·h/mL | 430 pM |  | 21800 ng/mL |  |  |  | 
Cc1cc(C)c(NC(=O)c2sccc2S(=O)(=O)Nc2onc(C)c2Cl)c(C(=O)C(C)C)c1 | 298 µg·h/mL | 120 pM | 14000 | 59200 ng/mL |  |  |  | 
Cc1noc(NS(=O)(=O)c2ccsc2C(=O)Nc2cc3c(cc2C#N)OCO3)c1Cl |  |  | 12000 |  |  |  |  | 8%
Cc1cc(C)c(NC(=O)c2sccc2S(=O)(=O)Nc2onc(C)c2Cl)c(C)c1 | 103 µg·h/mL | 170 pM | 7000 | 35900 ng/mL |  |  |  | 
Cc1cc2c(cc1CC(=O)c1sccc1S(=O)(=O)Nc1onc(C)c1Cl)OCO2 |  |  | 7000 |  |  |  |  | 
Cc1cc(C)c(NC(=O)c2sccc2S(=O)(=O)Nc2onc(C)c2Cl)c(C)c1CC#N | 59.9 µg·h/mL |  | 32900 | 42000 ng/mL |  |  |  | 
Cc1noc(NS(=O)(=O)c2ccsc2C(=O)Cc2ccc3c(c2)OCO3)c1Cl |  |  | 300 |  |  |  |  | 
